Published values from different studies.
Lines come from different studies, so protocols differ.
BTK: Tyrosine-protein kinase BTK (BTK, Homo sapiens, UniProt Q06187)

| Compound | target | observed | mode | technique | tested at | quantity | result |
| --- | --- | --- | --- | --- | --- | --- | --- |
| COc1ccc2[nH]c3c4[nH]c5ccc(OC)cc5c4c4c(c3c2c1)C(=O)NC4=O | BTK | binding | – | competition with immobilised ligand | 1 µM | remaining binding | 74% |
| [2H]c1cc(C)c(NC(=O)c2cnc(Nc3cc(N4CC[C@@H](O)C4)nc(C)n3)s2)c(Cl)c1 | BTK | enzyme activity | inhibitor | mobility shift | 1 nM | inhibition | 73% |
| CCCCC(=O)Nc1ccc(-c2ccc3ncn(CCC)c(=O)c3c2)cn1 | BTK | binding | – | competition with immobilised ligand | 0.5 µM | remaining binding | 89% |
| COc1ccc2oc(-c3ccc4nc(N)oc4c3)c/c(=N\c3ccccc3NC(=O)CCN)c2c1 | Tyrosine-protein kinase BTK (BTK, Homo sapiens, UniProt Q06187, R28H) | cell-free assay | – | – | 1 µM | remaining signal | 99% |
| C#Cc1cnc(Nc2ccnc(CO)c2)nc1Nc1ccccc1S(C)(=O)=NC#N (stereo not shown) | BTK | cell-free assay | – | – | 1 µM | remaining signal | 41% |
| C1=C/COCc2cc(ccc2OCCN2CCCC2)Nc2nccc(n2)-c2cccc(c2)COC/1 | BTK | cell-free assay | – | – | 0.1 µM | remaining signal | 100% |
| Cc1nc(Nc2ncc(C(=O)Nc3c(C)cccc3Cl)s2)cc(N2CCC(O)CC2)n1 | BTK | enzyme activity | inhibitor | mobility shift | 1 nM | inhibition | 77% |
| CC#CC(=O)N1CCC[C@H]1c1nc(-c2ccc(C(=O)Nc3ccccn3)cc2)c2c(N)nccn12 | BTK | enzyme activity | inhibitor | – | 1 µM | inhibition | 100% |
| N#Cc1ccc(NC(=O)Nc2ccccc2)cc1 | BTK | cell-free assay | – | competition with immobilised ligand | 25 µM | remaining binding | 89% |
| Cc1nc(Nc2ncc(C(=O)Nc3c(C)cccc3Cl)s2)cc(N2CC[C@H](N)C2)n1 | BTK | enzyme activity | inhibitor | mobility shift | 1 nM | inhibition | 65% |
| CN1CCN(C(=O)c2ccc(NC(=O)Nc3ccc(N(C)c4ccnc(Nc5ccc(CS(C)(=O)=O)cc5)n4)cc3)cc2)CC1 | BTK | binding | – | competition with immobilised ligand | 1 µM | remaining binding | 50% |
| CO[C@@H]1[C@H](N(C)C(=O)c2ccccc2)C[C@H]2O[C@]1(C)n1c3ccccc3c3c4c(c5c6ccccc6n2c5c31)C(=O)NC4 | BTK | enzyme activity | inhibitor | – | 1 µM | inhibition | 0% |
| C=CC(=O)Nc1cccc(Oc2nc(Nc3ccc(N4CCN(C)CC4)cc3)nc3ccoc23)c1 | Tyrosine-protein kinase BTK, non-phosphorylated (BTK, Homo sapiens, UniProt Q06187) | cell-free assay | – | TR-FRET | – | kinact/KI | 219000 M⁻¹ s⁻¹ |
